An excerpt weighted towards active compounds, which were near 1.5% of everything screened.
Keap1 Nrf2 FP – Keap1-Nrf2 (human) interaction inhibition; Keap1 Kelch-Nrf2 peptide fluorescence polarization, 1536-well; inhibition, % at 9.4 µM; actives 0.15% (n = 340,000); AID 504523; in the data active = inhibition above about 12%;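 note: human Keap1 Kelch domain with fluorescein labeled Nrf2 9mer peptide probe; higher means more block of Keap1 binding to Nrf2 peptide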
CaV13 FRET inh – Primary screen for inhibitors of IQ motif and Ca2+-dependent inactivation inhibitor domain binding in CACNA1D, Förster resonance energy transfer in living cells, …; actives 0.098% (n = 340,000); inhibition, % at 12.3 µM; HEK cells, CFP/YFP FRET ICDI-IQ, plate reader, 10 min; percent FRET-ratio fall versus neutral wells; AID 743397;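 active = mean replicate inhibition of at least 30% and at least 1% of replicates passing that level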
CAL PDZ FP-1 – inhibitors of human CAL PDZ peptide binding | Q9HD26 | purified CAL PDZ, TMR-peptide fluorescence polarization, 1 h | inhibition, % at 20 µM | actives 0.02% (n = 330,000);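 active = highest replicate inhibition of at least 40%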
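Material: tagged CAL PDZ domain; buffer or medium: 25 mM sodium phosphate pH 7.4, 150 mM NaCl, TCEP, IgG, Thesit; compound dosing: single point, 20 µM; schedule: 1 h incubation at room temperature before polarization reading; measured by: FP readout, S and P plane fluorescence; read-out basis: percent inhibition from loss of millipolarization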
C-LANA FP – inhibitors of KSHV LANA C-terminal domain DNA binding; MBP-C-LANA/FAM-LBS DNA binding, fluorescence polarization; inhibition, % at 9 µM; actives 0.078% (n = 340,000);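 active = highest replicate inhibition at or above 60% at 9 µM, even if other replicates fall short; inactive = all replicates below 60% inhibition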
CAL PDZ FP-2 – CAL PDZ (human) peptide binding inhibition | Q9HD26 | purified CAL PDZ, TMR-peptide fluorescence polarization, 1 h | inhibition, % at 24.9 µM | actives 0.92% (n = 300,000) | AID 602252;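 active = mean inhibition of at least 30% with at least half of replicates also reaching 30%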
LANA-H2B inh – blocks KSHV LANA binding to histone H2A/H2B | Q9QR71 | cell-free LANA-H2A/H2B peptide, fluorescence polarization | inhibition, % (test concentration not listed) | actives 0.6% (n = 320,000); in the data active = inhibition mostly above about 10%, no sharp cut-off; inactive = mostly below about 6.7%
Target sequence (Q9QR71 whole entry, looked up): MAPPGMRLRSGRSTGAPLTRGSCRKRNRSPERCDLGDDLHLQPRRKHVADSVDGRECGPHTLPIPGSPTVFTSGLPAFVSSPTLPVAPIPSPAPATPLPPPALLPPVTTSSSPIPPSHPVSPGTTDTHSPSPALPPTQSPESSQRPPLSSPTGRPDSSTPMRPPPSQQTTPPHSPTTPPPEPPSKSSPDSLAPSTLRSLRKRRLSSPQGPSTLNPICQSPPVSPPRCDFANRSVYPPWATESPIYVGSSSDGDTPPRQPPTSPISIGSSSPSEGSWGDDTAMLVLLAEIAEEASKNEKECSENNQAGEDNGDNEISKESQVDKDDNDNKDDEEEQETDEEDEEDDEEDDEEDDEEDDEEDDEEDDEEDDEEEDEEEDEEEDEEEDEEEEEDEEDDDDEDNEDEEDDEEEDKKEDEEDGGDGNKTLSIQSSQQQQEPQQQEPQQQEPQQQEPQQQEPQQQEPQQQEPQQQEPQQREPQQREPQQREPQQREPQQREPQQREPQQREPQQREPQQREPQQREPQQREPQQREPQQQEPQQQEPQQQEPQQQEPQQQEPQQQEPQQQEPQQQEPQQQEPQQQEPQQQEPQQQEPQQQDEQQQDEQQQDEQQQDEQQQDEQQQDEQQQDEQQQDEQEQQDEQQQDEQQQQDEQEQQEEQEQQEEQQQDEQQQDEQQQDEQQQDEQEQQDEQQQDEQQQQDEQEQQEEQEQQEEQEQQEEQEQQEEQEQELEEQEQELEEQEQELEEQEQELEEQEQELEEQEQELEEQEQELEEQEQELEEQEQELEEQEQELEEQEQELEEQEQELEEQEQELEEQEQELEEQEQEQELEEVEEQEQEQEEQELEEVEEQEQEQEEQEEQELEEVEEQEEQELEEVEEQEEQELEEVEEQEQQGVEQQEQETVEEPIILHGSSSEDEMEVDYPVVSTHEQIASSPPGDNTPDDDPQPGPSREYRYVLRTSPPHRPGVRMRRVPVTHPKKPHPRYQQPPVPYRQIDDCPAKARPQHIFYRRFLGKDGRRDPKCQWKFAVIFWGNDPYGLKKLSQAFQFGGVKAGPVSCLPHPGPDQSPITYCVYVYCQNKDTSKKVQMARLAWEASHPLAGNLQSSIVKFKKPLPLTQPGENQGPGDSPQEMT
Large screens that a line does not name were inactive.

CCCCSc1cc(C)nc(N)n1	CAL PDZ FP-2 38.6
N#Cc1cc2c([nH]c1=O)CCCC2	LANA-H2B inh 9.1
CCc1ccc(CN2CCC(n3nccc3NC(=O)c3ccc4c(c3)OCO4)CC2)cc1	none
Cc1ccccc1C(=O)c1ccccc1C(=O)c1ccccc1	CAL PDZ FP-2 86 (no result: LANA-H2B inh)
Cc1ccc(-c2nc3c(c(=O)[nH]c(=O)n3Cc3ccccc3)n2C)o1	CAL PDZ FP-2 31 (no result: LANA-H2B inh)
Cc1ccc2c(c1)-c1c(cnn1CC(=O)O)CO2	none
CC(C)CC1C(C#N)=C(N)Oc2n[nH]c(-c3ccccc3)c21 (centres undefined)	none (no result: CaV13 FRET inh)
C[C@H](NC(=O)C1CC(=O)N(c2ccc3c(c2)OCCO3)C1)C(=O)N1CCCCC1 (some centres undefined)	LANA-H2B inh 16
COc1ccc(-c2cccc3[nH]c4c(c23)CCN2C(=O)[C@H]3[C@H](C)ON(C)[C@H]3C[C@@H]42)cc1	none (no result: Keap1 Nrf2 FP, CAL PDZ FP-1, C-LANA FP, CAL PDZ FP-2, LANA-H2B inh)
CCN(C(=O)CSc1cc(C)c2ccccc2n1)c1c(N)n(Cc2ccccc2)c(=O)[nH]c1=O	none
COc1ccc2[nH]c(=O)c(CN(C(=O)C3CCCO3)c3ccc(C)c(C)c3)cc2c1 (centres undefined)	CAL PDZ FP-2 47.7
Cc1ccc(C(=O)NCCN(C)C)c(C)c1	none (no result: CAL PDZ FP-1)
O=C(COc1cc(F)ccc1[N+](=O)[O-])NCCCc1ccccc1	none
O=C(COC(=O)c1cccnc1Cl)Nc1ccc(N2CCOCC2)cc1	none (no result: Keap1 Nrf2 FP, CAL PDZ FP-1, C-LANA FP, CAL PDZ FP-2, LANA-H2B inh)
COc1ccc(-c2nc3ccccc3c(=O)n2CCCN2CCOCC2)cc1	LANA-H2B inh 15.9
COC(=O)C1=C(C)N(C)C(=NCc2cc(OC)c(OC)c(OC)c2)NC1c1ccc(C(F)(F)F)cc1 (centres undefined)	none (no result: Keap1 Nrf2 FP, CAL PDZ FP-1, C-LANA FP, CAL PDZ FP-2, LANA-H2B inh)
OCCN1CN(c2ccccc2)C(=S)N(c2ccccc2)C1	none (no result: Keap1 Nrf2 FP, CAL PDZ FP-1, C-LANA FP, CAL PDZ FP-2, LANA-H2B inh)
CC(=O)c1c(C)[nH]c(C(=O)NCc2ccc(Cl)cc2)c1C	none (no result: Keap1 Nrf2 FP, CAL PDZ FP-1, C-LANA FP, CAL PDZ FP-2, LANA-H2B inh)
CCOc1ccccc1OCCCC(=O)Nc1ccc(Cl)c(S(=O)(=O)N2CCOCC2)c1	LANA-H2B inh 30 (no result: CAL PDZ FP-2)
Fc1ccc(Cn2nnc3ccccc32)cc1	CAL PDZ FP-2 123 (no result: CaV13 FRET inh, CAL PDZ FP-1)
COc1cnc(-c2ccccn2)nc1N(C)C	CAL PDZ FP-2 72.7
COc1n[nH]c(C(=O)Nc2nc3ccccc3s2)c1[N+](=O)[O-]	CAL PDZ FP-2 66
N#Cc1c2ccc(OCC(=O)NCc3ccco3)cc2n2ccccc12	none
COc1ccc(OCC(O)CNC(=O)c2ccc(Br)cc2)cc1 (centres undefined)	CAL PDZ FP-2 72
CC1CC(NC(=O)c2c(O)nc3sccn3c2=O)CC(C)(C)C1 (centres undefined)	none (no result: Keap1 Nrf2 FP, C-LANA FP, LANA-H2B inh)
O=C(NC1CC1)c1ccc(-n2cccc2)cc1	LANA-H2B inh 99
COC(=O)[C@@H]1C[C@@H](C(=O)O)[C@H](C)C1(C)C	CAL PDZ FP-2 42.6
COc1ccc(OCCCN2CCC(C(O)(c3ccccc3)c3ccccc3)CC2)cc1	none (no result: Keap1 Nrf2 FP, CAL PDZ FP-1, C-LANA FP, CAL PDZ FP-2, LANA-H2B inh)
N#Cc1ccc(CSc2nc(N)cc(N)n2)cc1	CAL PDZ FP-2 72
COc1ccc(CC(=O)Nc2cc(F)ccc2F)cc1S(=O)(=O)N1CCOCC1	none (no result: Keap1 Nrf2 FP, CAL PDZ FP-1, C-LANA FP, CAL PDZ FP-2, LANA-H2B inh)
Cc1ccc([C@H]2C(C(=O)O)=CC[C@@H](c3ccc(Cl)cc3)N2S(=O)(=O)c2ccccc2C)cc1	none (no result: CaV13 FRET inh)
CC(=O)c1cccc(OCc2cc(C(=O)N3CC4C[C@@H]5CC3C[C@H](C4)C5)no2)c1	none
CC(=O)c1ccc(Nc2nc(C(N)CC(C)C)cs2)cc1 (centres undefined)	none (no result: Keap1 Nrf2 FP, CAL PDZ FP-1, C-LANA FP, CAL PDZ FP-2, LANA-H2B inh)
Cc1cc(C)c2c(c1)/C(=N/NC(=O)c1cc(C)oc1C)CCC2	none
O=C(Nc1ccc(Oc2c(F)c(F)c(F)c(F)c2F)cc1)OC1CCN2Cc3ccccc3N=C12 (centres undefined)	LANA-H2B inh 14.9 (no result: CaV13 FRET inh, CAL PDZ FP-2)
C[C@H]1CN(S(=O)(=O)C(C)(C)C)[C@@H](CCO)/C1=C\c1ccccc1	none (no result: Keap1 Nrf2 FP, CAL PDZ FP-1, C-LANA FP, CAL PDZ FP-2, LANA-H2B inh)
COc1ccc(S(=O)(=O)N2CCC[C@H]2C(=O)NCc2ccc(Cl)cc2)cc1	CAL PDZ FP-2 71.2
Cc1csc(NC(=O)CCCc2cccs2)n1	LANA-H2B inh 181
O=C1NC(=O)/C(=C\c2ccc(Cl)cc2Cl)N1	none (no result: LANA-H2B inh)
COc1ccc(S(=O)(=O)N2CCCC2CNC(=O)C(=O)NC2CCCC2)cc1 (centres undefined)	CaV13 FRET inh 31.2 (no result: Keap1 Nrf2 FP, CAL PDZ FP-1, C-LANA FP, CAL PDZ FP-2, LANA-H2B inh)
COc1cccc(OCCCCN2CC(C)OC(C)C2)c1 (centres undefined)	CAL PDZ FP-2 42
CCc1nnc(NS(=O)(=O)c2ccc(N)cc2)s1	none
C=CCc1ccc(OCCCCN2CC(C)OC(C)C2)c(OC)c1 (centres undefined)	CAL PDZ FP-2 58
Cn1c(=O)c(=O)n(C)c2cc([N+](=O)[O-])c([N+](=O)[O-])cc21	none
C/C(=N/NC(N)=S)c1ccc(Br)s1	none
Cc1ccc(-c2csc(NC(=O)CCCc3cccs3)n2)cc1	none
Cc1ccc(C)c(NC(=O)CSc2nnc(-c3ccncc3)o2)c1	none (no result: Keap1 Nrf2 FP, CAL PDZ FP-1, C-LANA FP, CAL PDZ FP-2)
COc1ccc(CNCc2c(O)c(Cl)cc3c(C)c(C)c(=O)oc23)c(OC)c1	CAL PDZ FP-2 31.6
CC1CC1C(=O)N1CCN(S(=O)(=O)c2cc(C(F)(F)F)cc(C(F)(F)F)c2)CC1 (centres undefined)	CAL PDZ FP-2 76.2
Cn1nnnc1SCC(=O)Nc1nn(-c2ccccc2)nc1C(N)=O	CAL PDZ FP-2 55 (no result: Keap1 Nrf2 FP)
CC(C(=O)Nc1ncn[nH]1)N1C(=O)c2ccccc2C1=O (centres undefined)	LANA-H2B inh 16.7 (no result: CaV13 FRET inh)
CN(C)CCCNC(=O)c1c(N)[nH]c(C(=O)c2ccc(Br)cc2)c1-c1ccc(Br)cc1	none (no result: Keap1 Nrf2 FP, CAL PDZ FP-1, C-LANA FP, CAL PDZ FP-2, LANA-H2B inh)
O=C(OCC(=O)N1CCN(C(=O)c2ccco2)CC1)c1cc(S(=O)(=O)Nc2ccc(Cl)cc2)ccc1O	CAL PDZ FP-2 53.3
Cc1cc(C)n(CC(O)Cn2c3ccc(Br)cc3c3cc(Br)ccc32)c(=O)n1 (centres undefined)	LANA-H2B inh 15.5
Cc1c(C(=O)Nc2ccc3c(c2)OCCO3)sc2ncnc(N3CCCCC3C)c12 (centres undefined)	none

Assay outcomes: PubChem, Broad Institute
